Data: ChEMBL document CHEMBL2331091, “Synthesis and pharmacological evaluation of some novel 2-(5-hydroxy-5-trifluoromethyl-4,5-dihydropyrazol-1-yl)-4-(coumarin-3-yl)thiazoles” (2013)
Converted amounts (≈) assume the structure as drawn. The source made the active and inactive calls. The calls are words filed in the database; no cut-off is given here.

Legend:
Assay type in all cases: functional
[1] = system: Escherichia coli; assay: Antibacterial activity against Escherichia coli assessed as growth inhibition at 37 degC after overnight incubation by agar well diffusion method
[2] = system: Klebsiella aerogenes; assay: Antibacterial activity against Klebsiella aerogenes assessed as growth inhibition at 37 degC after overnight incubation by agar well diffusion method
[3] = system: Staphylococcus epidermidis; assay: Antibacterial activity against Staphylococcus epidermidis assessed as growth inhibition at 37 degC after overnight incubation by agar well diffusion method
[4] = system: Bacillus subtilis; assay: Antibacterial activity against Bacillus subtilis assessed as growth inhibition at 37 degC after overnight incubation by agar well diffusion method
[5] = system: Staphylococcus aureus; assay: Antibacterial activity against Staphylococcus aureus assessed as growth inhibition at 37 degC after overnight incubation by agar well diffusion method
[6] = system: Pseudomonas aeruginosa; assay: Antibacterial activity against Pseudomonas aeruginosa assessed as diameter of growth inhibition zone at 2 mg/ml at 37 degC after 24 hrs by agar well diffusion method; details: for zone of inhibition at 2000 µg/mL: read-out: DIZ
[7] = system: Proteus mirabilis; assay: Antibacterial activity against Proteus mirabilis assessed as diameter of growth inhibition zone at 2 mg/ml at 37 degC after 24 hrs by agar well diffusion method; details: for zone of inhibition at 2000 µg/mL: read-out: DIZ
[8] = system: Escherichia coli; assay: Antibacterial activity against Escherichia coli assessed as diameter of growth inhibition zone at 2 mg/ml at 37 degC after 24 hrs by agar well diffusion method; details: for zone of inhibition at 2000 µg/mL: read-out: DIZ
[9] = system: Klebsiella aerogenes; assay: Antibacterial activity against Klebsiella aerogenes assessed as diameter of growth inhibition zone at 2 mg/ml at 37 degC after 24 hrs by agar well diffusion method; details: for zone of inhibition at 2000 µg/mL: read-out: DIZ
[10] = system: Staphylococcus epidermidis; assay: Antibacterial activity against Staphylococcus epidermidis assessed as diameter of growth inhibition zone at 2 mg/ml at 37 degC after 24 hrs by agar well diffusion method; details: read-out: DIZ
[11] = system: Bacillus subtilis; assay: Antibacterial activity against Bacillus subtilis assessed as diameter of growth inhibition zone at 2 mg/ml at 37 degC after 24 hrs by agar well diffusion method; details: for zone of inhibition at 2000 µg/mL: read-out: DIZ
[12] = system: Staphylococcus aureus; assay: Antibacterial activity against Staphylococcus aureus assessed as diameter of growth inhibition zone at 2 mg/ml at 37 degC after 24 hrs by agar well diffusion method; details: read-out: DIZ
[13] = system: Pseudomonas aeruginosa; assay: Antibacterial activity against Pseudomonas aeruginosa assessed as growth inhibition at 37 degC after overnight incubation by agar well diffusion method
[14] = system: Proteus mirabilis; assay: Antibacterial activity against Proteus mirabilis assessed as growth inhibition at 37 degC after overnight incubation by agar well diffusion method
[15] = system: Rattus norvegicus; assay: Antiinflammatory activity in Wistar albino rat assessed as inhibition of carrageenan-induced paw edema at 50 mg/kg, po administered 30 mins prior to carrageenan challenge measured after 4 hrs by plethysmometer analysis
In short: (§1)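 Male Wistar albino rats, 200-250 g, five per group, fasted from 12 h before and during the test. Compounds were given orally at 50 mg/kg 30 min before sub-plantar injection of 0.1 ml 1% carrageenan in 0.9% saline into the left hind paw. Tween 80 vehicle controls. Paw volume was read by plethysmometer up to the tibiotarsal mark at 0-4 h. Results are mean ± SEM and % inhibition, ANOVA and Dunnett's test.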

[16] = system: Rattus norvegicus; assay: Antiinflammatory activity in Wistar albino rat assessed as inhibition of carrageenan-induced paw edema at 50 mg/kg, po administered 30 mins prior to carrageenan challenge measured after 3 hrs by plethysmometer analysis; in short: as §1
[17] = system: Rattus norvegicus; assay: Antiinflammatory activity in Wistar albino rat assessed as inhibition of carrageenan-induced paw edema at 50 mg/kg, po administered 30 mins prior to carrageenan challenge measured after 2 hrs by plethysmometer analysis; in short: as §1
[18] = system: Rattus norvegicus; assay: Antiinflammatory activity in Wistar albino rat assessed as inhibition of carrageenan-induced paw edema at 50 mg/kg, po administered 30 mins prior to carrageenan challenge measured after 1 hr by plethysmometer analysis; in short: as §1
[19] = system: Rattus norvegicus; assay: Antiinflammatory activity in Wistar albino rat assessed as inhibition of carrageenan-induced paw edema at 10 mg/kg, po administered 30 mins prior to carrageenan challenge measured after 4 hrs by plethysmometer analysis
[20] = system: Rattus norvegicus; assay: Antiinflammatory activity in Wistar albino rat assessed as inhibition of carrageenan-induced paw edema at 10 mg/kg, po administered 30 mins prior to carrageenan challenge measured after 3 hrs by plethysmometer analysis
[21] = system: Rattus norvegicus; assay: Antiinflammatory activity in Wistar albino rat assessed as inhibition of carrageenan-induced paw edema at 10 mg/kg, po administered 30 mins prior to carrageenan challenge measured after 2 hrs by plethysmometer analysis
[22] = system: Rattus norvegicus; assay: Antiinflammatory activity in Wistar albino rat assessed as inhibition of carrageenan-induced paw edema at 10 mg/kg, po administered 30 mins prior to carrageenan challenge measured after 1 hr by plethysmometer analysis

| Compound | MIC [1] [µg/mL] | MIC [2] [µg/mL] | MIC [3] [µg/mL] | MIC [4] [µg/mL] | MIC [5] [µg/mL] | diameter of the inhibition zone (DIZ) [6] | diameter of the inhibition zone (DIZ) [7] | zone of inhibition at 2000 µg/mL [8] [mm] | zone of inhibition at 2000 µg/mL [9] [mm] | zone of inhibition at 2000 µg/mL [10] [mm] | zone of inhibition at 2000 µg/mL [11] [mm] | zone of inhibition at 2000 µg/mL [12] [mm] | MIC [13] [µg/mL] | MIC [14] [µg/mL] | zone of inhibition at 2000 µg/mL [6] [mm] | zone of inhibition at 2000 µg/mL [7] [mm] | diameter of the inhibition zone (DIZ) [8] | other results |
| --- | --- | --- | --- | --- | --- | --- | --- | --- | --- | --- | --- | --- | --- | --- | --- | --- | --- | --- |
| O=c1oc2ccc(Br)cc2cc1-c1csc(N2N=C(c3ccc(F)cc3)C[C@@]2(O)C(F)(F)F)n1 | 512 (≈ 924 µM) | 256 (≈ 462 µM) | 64 (≈ 115 µM) | 512 (≈ 924 µM) | 128 (≈ 231 µM) | inactive | inactive | 11 | 11 | 14 | 12.4 | 1.87 | – | – | – | – | – | – |
| O=c1oc2ccc(Br)cc2cc1-c1csc(N2N=C(c3ccc(Cl)cc3)C[C@@]2(O)C(F)(F)F)n1 | – | 8 (≈ 14 µM) | 512 (≈ 897 µM) | 512 (≈ 897 µM) | 128 (≈ 224 µM) | – | – | – | 13 | 12.5 | 10.3 | 2 | 128 (≈ 224 µM) | 16 (≈ 28 µM) | 8.1 | 15.1 | inactive | – |
| C=CC1=C(C(=O)O)N2C(=O)[C@@H](NC(=O)/C(=N\OCC(=O)O)c3csc(N)n3)[C@H]2SC1 [CEFIXIME] | 2 (≈ 4.41 µM) | 2 (≈ 4.41 µM) | 2 (≈ 4.41 µM) | 2 (≈ 4.41 µM) | 2 (≈ 4.41 µM) | – | – | 14.1 | 15 | 22 | 26 | 3.9 | 2 (≈ 4.41 µM) | 2 (≈ 4.41 µM) | 10 | 20 | – | – |
| O=c1oc2ccc(Cl)cc2cc1-c1csc(N2N=C(c3ccc(Cl)cc3)C[C@@]2(O)C(F)(F)F)n1 | – | – | 512 (≈ 973 µM) | – | 64 (≈ 122 µM) | inactive | inactive | – | – | 11.2 | – | 4.13 | – | – | – | – | inactive | diameter of the inhibition zone (DIZ) [9]: inactive; diameter of the inhibition zone (DIZ) [11]: inactive; inhibition in vivo at 50 mg/kg [15]: 31.5%; inhibition in vivo at 50 mg/kg [16]: 42.1%; inhibition in vivo at 50 mg/kg [17]: 62.5%; inhibition in vivo at 50 mg/kg [18]: 73.2% |
| O=c1oc2ccccc2cc1-c1csc(N2N=C(c3ccc(F)cc3)C[C@@]2(O)C(F)(F)F)n1 | 2 (≈ 4.21 µM) | 8 (≈ 16.8 µM) | 64 (≈ 135 µM) | 512 (≈ 1080 µM) | 32 (≈ 67.3 µM) | – | – | 13 | 12.1 | 14 | 12 | 3.96 | 32 (≈ 67.3 µM) | 4 (≈ 8.41 µM) | 7.87 | 17 | – | inhibition in vivo at 50 mg/kg [15]: 18%; inhibition in vivo at 50 mg/kg [16]: 22.3%; inhibition in vivo at 50 mg/kg [17]: 56.7%; inhibition in vivo at 50 mg/kg [18]: 74.7% |
| COc1ccc2c(c1)c(CC(=O)O)c(C)n2C(=O)c1ccc(Cl)cc1 [INDOMETHACIN] | – | – | – | – | – | – | – | – | – | – | – | – | – | – | – | – | – | inhibition in vivo at 10 mg/kg [19]: 86.5%; inhibition in vivo at 10 mg/kg [20]: 80.9%; inhibition in vivo at 10 mg/kg [21]: 84.2%; inhibition in vivo at 10 mg/kg [22]: 94.4% |
| O=c1oc2ccc(Cl)cc2cc1-c1csc(N2N=C(c3ccc(F)cc3)C[C@@]2(O)C(F)(F)F)n1 | – | – | 64 (≈ 126 µM) | – | 32 (≈ 62.8 µM) | inactive | inactive | – | – | 14 | – | 4.93 | – | – | – | – | inactive | diameter of the inhibition zone (DIZ) [9]: inactive; diameter of the inhibition zone (DIZ) [11]: inactive |
